Calls of active or inactive are those of the source. The rule behind the calls is not given here.
Legend:
Beta-secretase 1 [1] = molecular target: T1, Beta-secretase 1 (Homo sapiens, UniProt P56817); test: Inhibition of BACE1 by fluorescence assay
Cathepsin D = Cathepsin D (Homo sapiens, UniProt P07339); test: Inhibition of cathepsin D by fluorescence assay
Cathepsin E = molecular target: T2, Cathepsin E (Homo sapiens, UniProt P14091); test: Inhibition of cathepsin E by fluorescence assay
T2 sequence (P14091 whole entry): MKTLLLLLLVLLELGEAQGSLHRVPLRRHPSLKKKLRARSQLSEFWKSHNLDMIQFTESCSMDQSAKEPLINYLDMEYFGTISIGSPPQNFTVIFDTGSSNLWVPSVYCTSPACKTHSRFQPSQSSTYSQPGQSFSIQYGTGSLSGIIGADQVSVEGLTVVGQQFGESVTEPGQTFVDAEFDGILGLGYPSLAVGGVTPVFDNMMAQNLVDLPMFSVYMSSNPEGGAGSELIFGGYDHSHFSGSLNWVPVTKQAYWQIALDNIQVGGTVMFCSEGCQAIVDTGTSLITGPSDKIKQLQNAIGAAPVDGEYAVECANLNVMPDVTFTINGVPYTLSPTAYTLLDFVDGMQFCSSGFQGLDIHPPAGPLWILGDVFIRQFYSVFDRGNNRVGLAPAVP

Beta-secretase 1 [2] = molecular target: T1, Beta-secretase 1; details: H4, at 10 µM
[3] = molecular target: T3, Gamma-secretase (Homo sapiens) (UniProt Q96BI3+Q9NZ42+Q8WW43+P49768+Q92542+P49810); test: Inhibition of gamma secretase expressed in human H4 cells expressing BRI-C99 fusion protein assessed as C99 fragment accumulation fragment at 10 uM incubated for 16 hrs in by immunoblot; format: cell-based
Summary of the method: (§1)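 H4 cells overexpressing Bri-C99 (400000/well) were kept in Opti-MEM with 1% serum and treated 16 h with test compound (10 μM), LY411575 (100 nM) or BACE1 inhibitor IV (1 μM). Cells were lysed in TBS/1% Triton X-100 and run on a 12% bis-tris gel. Blots were probed with CT-20 antibody for furin-generated C99 and read on an infrared imager.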

[4] = molecular target: T3, Gamma-secretase (Homo sapiens); test: Inhibition of gamma secretase expressed in human H4 cells expressing BRI-C99 fusion protein assessed as C99 fragment accumulation fragment at 100 nM incubated for 16 hrs in by immunoblot; format: cell-based; summary of the method: as §1
[5] = molecular target: T3, Gamma-secretase (Homo sapiens); test: Inhibition of gamma secretase expressed in human H4 cells assessed as reduction in C83 levels at 10 uM incubated for 16 hrs by immunoblot; format: cell-based
[6] = molecular target: T3, Gamma-secretase (Homo sapiens); test: Inhibition of gamma secretase expressed in human H4 cells assessed as reduction in CTF levels at 10 uM incubated for 16 hrs by immunoblot; format: cell-based
H4 = test: Inhibition of Alpha secretase expressed in human H4 cells assessed as reduction in C83 levels at 10 uM incubated for 16 hrs by immunoblot; format: cell-based
Summary of the method: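 H4 cells (3 × 10⁵/well) adhered 4−6 h in DMEM/10% FCS at 37 °C, then were switched to serum-free Ultraculture containing compound at 10 μM final for 16 h. Cells were lysed in NP40/deoxycholate buffer, and protein was equalized by BCA. Lysates were run on 10−20% tricine gels and immunoblotted with antibody to the APP C-terminal 20 residues (1:2000); C99 and C83 were imaged on an infrared system.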

Beta-secretase 1 [7] = molecular target: T1, Beta-secretase 1; test: Inhibition of BACE1 expressed in human H4 cells assessed as reduction in CTF levels at 10 uM incubated for 16 hrs by immunoblot; format: cell-based
Serum [8] = test: Drug metabolism in mouse serum assessed as ester hydrolysis mediated formation of metabolites by HPLC-MS method; format: ADME, cell-free
Summary of the method: (§2)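 Compound (10 μL of 25 μg/mL) was incubated with 100 μL mouse serum at 37 °C for 0, 1, 2, 4, 8, 12 and 24 h. The reaction was quenched with EtOAc plus internal standard, shaken 5 min, centrifuged at 16000g, and the organic layer dried and taken up in MeOH. Parent and ester-hydrolysis acid were quantified by HPLC-MS MRM interpolation; n = 2.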

[9] = Permeability at 10 uM at pH 5.0 by PAMPA method; format: ADME; details: read-out: permeability
Brain = test: Drug concentration in CF1 mouse brain at 30 mg/kg, ip measured 3 hrs post dose by HPLC-MS method relative to compound plasma concentration; format: ADME, organism-based; design: dose 30 mg/kg, route intraperitoneal
Summary of the method: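 CF-1 mice, 8 weeks old, 25−35 g, given 30 mg/kg i.p. in 5% DMSO/15% Solutol HS 15/10% EtOH/65% water; killed 3 h post-dose. Cerebellum and cortex homogenized in acetonitrile (1:10 w:v) containing internal standard, then re-extracted. Plasma was taken by cardiac puncture into K-EDTA. Levels were measured by HPLC-MS (MRM, negative ionization) and interpolated from a calibration curve.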

Mus musculus = test: Reduction in […] in CF1 mouse at 30 mg/kg, ip measured 3 hrs post dose by sandwich ELISA; format: functional, organism-based; design: dose 30 mg/kg
Beta-secretase 1 [10] = molecular target: T1, Beta-secretase 1; test: Inhibition of BACE1 expressed in CHO 2B7 cells expressing wild type APP695 assessed as reduction in Abeta40/Abeta42 levels incubated for 16 hrs by sandwich ELISA; format: cell-based
[11] = Drug metabolism in human H4 cells lysates assessed as ester hydrolysis mediated formation of metabolites by HPLC-MS method; format: ADME, cell-based, Lysate
Summary of the method: (§3)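 H4 whole-cell lysate was diluted to 1 mg/mL protein in 0.1 M phosphate buffer, pH 7.4. Parent and acid hydrolysis product were extracted with EtOAc with internal standard. Quantitation was by HPLC-MS MRM against a calibration curve; n = 2.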

Nucleic Acid = test: Ratio of drug level in CF1 mouse brain to IC50 for inhibition of BACE1-mediated Abeta40/Abeta42 production in CHO 2B7 cells expressing wild type APP695; format: cell-based
Summary of the method: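 CF-1 mice (8 weeks, 25−35 g) received 30 mg/kg i.p. in 5% DMSO/15% Solutol HS 15/10% EtOH/65% water and were killed 3 h post-dose. Cerebellum and cortex were homogenized in acetonitrile (1:10 w:v) with internal standard and quantified by HPLC-MS (MRM, negative ion). The cellular reference was CHO 2B7 (APP695 wt): 16 h treatment, 1% DMSO, secreted Aβ40/Aβ42 sandwich ELISA.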

[12] = Stability in human H4 cells lysates by HPLC-MS method; format: ADME, cell-based, Lysate; summary of the method: as §3
Serum [13] = test: Stability in mouse serum by HPLC-MS method; format: ADME, cell-free; summary of the method: as §2
[14] = Permeability at 10 uM at pH 7.4 by PAMPA method; format: ADME; details: read-out: permeability
Summary of the method: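 Filters were coated with BBB-1 lipid, with brain sink buffer in the acceptor. Plates were incubated 4 h at room temperature, humidified. Absorbance was read at 250−350 nm and Pe calculated. Triplicate; mean ± SD.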

T1 sequence (P56817 whole entry): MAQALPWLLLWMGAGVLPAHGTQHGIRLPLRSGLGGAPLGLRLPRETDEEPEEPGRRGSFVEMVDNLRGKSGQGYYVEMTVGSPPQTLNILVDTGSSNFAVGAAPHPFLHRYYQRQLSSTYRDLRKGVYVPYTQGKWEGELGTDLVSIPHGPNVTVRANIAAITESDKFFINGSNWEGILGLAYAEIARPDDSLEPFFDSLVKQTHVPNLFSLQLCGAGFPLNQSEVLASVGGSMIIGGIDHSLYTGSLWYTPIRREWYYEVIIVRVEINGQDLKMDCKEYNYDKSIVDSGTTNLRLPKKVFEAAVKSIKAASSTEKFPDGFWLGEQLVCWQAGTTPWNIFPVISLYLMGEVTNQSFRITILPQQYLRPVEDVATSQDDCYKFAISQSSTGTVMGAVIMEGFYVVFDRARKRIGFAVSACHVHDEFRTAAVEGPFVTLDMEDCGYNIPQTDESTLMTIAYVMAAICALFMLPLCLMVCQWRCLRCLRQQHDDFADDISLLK
Chain of Cathepsin D (P07339 65-162 limits assumed): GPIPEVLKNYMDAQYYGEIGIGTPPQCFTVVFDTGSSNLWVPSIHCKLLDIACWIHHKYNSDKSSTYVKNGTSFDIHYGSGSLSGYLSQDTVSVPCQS
Chain of Cathepsin D (P07339 169-412 limits assumed): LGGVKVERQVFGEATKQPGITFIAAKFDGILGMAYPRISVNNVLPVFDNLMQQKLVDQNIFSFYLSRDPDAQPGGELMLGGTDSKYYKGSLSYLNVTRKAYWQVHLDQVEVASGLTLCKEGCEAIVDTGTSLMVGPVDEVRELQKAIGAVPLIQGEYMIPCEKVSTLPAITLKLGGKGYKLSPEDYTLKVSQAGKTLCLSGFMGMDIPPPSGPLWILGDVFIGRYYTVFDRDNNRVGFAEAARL

## COC(=O)[C@@H](Cc1ccccc1)N(C)C(=O)[C@H](C)NC(=O)[C@H](CC(C)C)NC(=O)C[C@H](O)[C@H](Cc1ccccc1)NC(C)=O
Beta-secretase 1 [1]
  IC50: > 10 µM
Cathepsin D
  IC50: 0.412 µM
Cathepsin E
  IC50: 1.52 µM

## CC(C)C[C@H](NC(=O)C[C@H](O)[C@H](Cc1ccccc1)NC(=O)[C@H](CCC(N)=O)N(C)C(=O)[C@@H](NC(=O)[C@H](C)O)C(C)C)C(=O)N[C@@H](C)C(=O)N(C)[C@H](Cc1ccccc1)C(=O)NCc1ccccc1
Beta-secretase 1 [1]
  IC50: 0.124 µM
Cathepsin D
  IC50: 0.0209 µM
Beta-secretase 1 [2]
  inhibition: Active
Cathepsin E
  IC50: 0.0304 µM

## COC(=O)[C@@H]1CCCN1C(=O)[C@@H](Cc1ccccc1)N(C)C(=O)[C@H](C)NC(=O)[C@H](CC(C)C)NC(=O)C[C@H](O)[C@H](Cc1ccccc1)NC(=O)[C@H](CCC(N)=O)NC(C)=O
[3]
  inhibition: inactive
Cathepsin D
  IC50: 0.00781 µM
Cathepsin E
  IC50: 0.0775 µM

## COC(=O)[C@@H]1CCCN1C(=O)[C@@H](Cc1ccccc1)N(C)C(=O)[C@H](C)NC(=O)[C@H](CC(C)C)NC(=O)C[C@H](O)[C@H](Cc1ccccc1)NC(=O)[C@H](CCC(N)=O)N(C)C(=O)[C@@H](NC(=O)OC(C)(C)C)C(C)C
Cathepsin D
  IC50: 0.000126 µM
Cathepsin E
  IC50: 0.00192 µM

## COC(=O)[C@@H]1CCCN1C(=O)[C@H](Cc1ccccc1)N(C)C(=O)[C@@H](C)NC(=O)[C@H](CC(C)C)NC(=O)C[C@H](O)[C@H](Cc1ccccc1)NC(=O)[C@H](CCC(N)=O)N(C)C(=O)[C@@H](NC(=O)[C@H](C)O)C(C)C
Cathepsin E
  IC50: 1.71 µM

## C[C@H](NC(=O)[C@@H](O)c1cc(F)cc(F)c1)C(=O)N[C@@H]1C(=O)N(C)c2ccccc2-c2ccccc21
[4]
  inhibition: Active
[5]
  inhibition: Active
[6]
  inhibition: Active

## COC(=O)[C@@H]1CCCN1C(=O)[C@@H](Cc1ccccc1)N(C)C(=O)[C@H](C)NC(=O)[C@H](CC(C)C)NC(=O)C[C@H](O)[C@H](Cc1ccccc1)NC(=O)[C@H](CCC(N)=O)N(C)C(=O)[C@@H](NC(=O)[C@H](C)O)C(C)C
Cathepsin E
  IC50: 0.066 µM

## COC(=O)[C@@H]1CCCN1C(=O)[C@@H](Cc1ccccc1)N(C)C(=O)[C@H](C)NC(=O)[C@H](CC(C)C)NC(=O)C[C@H](O)[C@H](Cc1ccccc1)NC(=O)c1cc(NS(C)(=O)=O)cc(C(=O)N[C@H](C)c2ccccc2)c1
H4
  inhibition: inactive
[3]
  inhibition: inactive
Beta-secretase 1 [7]
  inhibition: Active
Serum [8]
  Drug metabolism: Active
[9]
  Papp at 10 µM: 10.7 ×10⁻⁶ cm/s
Brain
  Drug uptake: 2.5%
Mus musculus
  Activity: inactive
Beta-secretase 1 [10]
  IC50: 0.1 µM
Beta-secretase 1 [1]
  IC50: 0.128 µM
Cathepsin D
  IC50: 0.0113 µM
[11]
  Drug metabolism: Active
Beta-secretase 1 [2]
  inhibition: Active
Cathepsin E
  IC50: 0.21 µM
Nucleic Acid
  Ratio: 3
[12]
  Stability: Stable
Serum [13]
  Stability: Stable
[14]
  Papp at 10 µM: 8.58 ×10⁻⁶ cm/s

## COC(=O)[C@@H]1CCCN1C(=O)[C@@H](Cc1ccccc1)N(C)C(=O)[C@H](C)NC(=O)[C@H](CC(C)C)NC(=O)C[C@H](O)[C@H](Cc1ccccc1)NC(C)=O
Cathepsin D
  IC50: 0.0717 µM
Cathepsin E
  IC50: 4.95 µM

Reference: ChEMBL document CHEMBL2176894, “Cyanobacterial peptides as a prototype for the design of potent β-secretase inhibitors and the development of selective chemical probes for other aspartic proteases” (J Med Chem, 2012)
